Experimental data of several laboratories.
Lines come from different studies, so protocols differ.
SLC6A3: Sodium-dependent dopamine transporter (SLC6A3, Homo sapiens, UniProt Q01959)
CA12: Carbonic anhydrase 12 (CA12, Homo sapiens, UniProt O43570)

SMILES | target | read-out | mode | method | pH | setting | Ki [µM]
COC(=O)[C@H]1[C@@H](c2ccc(Cl)c(Cl)c2)C[C@@H]2CC[C@H]1N2CCCOCc1ccc2cc3ccccc3cc2c1 | SLC6A3 | ligand displacement | – | radioligand | pH 7.4 | cell membranes | 0.204
COc1ccc(NC(=O)Nc2ccc3c(c2)C=CCP(=O)(O)O3)cc1 | CA12 | enzyme activity | inhibitor | stopped-flow | – | – | > 10
Cc1c(Cl)c(=O)oc2cc(OCCCC[Se]C#N)ccc12 | CA12 | enzyme activity | inhibitor | stopped-flow | – | – | 0.0716
COC(=O)[C@H]1[C@@H](c2ccc(Cl)cc2)C[C@@H]2CC[C@H]1N2CCCCCCCCCc1c2ccccc2cc2ccccc12 | SLC6A3 | ligand displacement | – | radioligand | pH 7.4 | – | 0.024
COc1cc2c(cc1OC)CN(CCc1ccc(NC(=O)c3cccc4c(=O)c5cccc(OC)c5[nH]c34)cc1)CC2 | D(3) dopamine receptor (DRD3, Homo sapiens, UniProt P35462) | cell-free assay | – | – | – | – | 0.077
CCOP1(=O)CC=Cc2cc(N)ccc2O1 (stereo not drawn) | CA12 | enzyme activity | inhibitor | stopped-flow | – | – | 0.0166
Cc1cc(=O)oc2cc(OCCCC[Se]C#N)ccc12 | CA12 | enzyme activity | inhibitor | stopped-flow | – | – | 0.0516
O=C(Nc1ccc2c(c1)C=CCP(=O)(O)O2)c1ccc(I)cc1 | CA12 | enzyme activity | inhibitor | stopped-flow | – | – | 0.0575
CCCCC1CNC2CCc3ccc(OC)cc3C12 (racemic) | SLC6A3 | ligand displacement | – | radioligand | – | – | > 10
